The list is not random: actives were taken first. Their share in the collection is about 3.7%.
KCNQ1 inh: blocks the human KCNQ1 potassium channel; P51787; CHO-K1 KCNQ1, FluxOR thallium flux fluorescence; hits give high values; B-score at 10 µM; 310,000 tested, 1.3% active; AID 2642;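 active = compounds whose thallium flux B-score, printed positive for inhibition, exceeds three library SD while starting fluorescence stays within three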;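 note: channel opened by potassium depolarization with thallium stimulus after 20 min compound exposure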
hERG protect: compounds protecting human hERG from proarrhythmic drug block | Q12809 | CHO-hERG, FluxOR thallium flux, dofetilide IC70 present | activation (rescue from dofetilide block), less the hit threshold, % at 10 µM | 310,000 tested, 0.51% active;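 active = activation above the mean of controls blocked by dofetilide plus 5 SD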;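 note: thallium influx through hERG after potassium depolarization seen as dye fluorescence rise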
KCNK3 inh: human KCNK3 channel inhibition, primary screen; B-score at 10 µM; 340,000 tested, 0.84% active; CHO-KCNK3 thallium flux, FluxOR fluorescence; hits give low values; AID 602410;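 active = B-score under library mean minus 4 SD, starting fluorescence ratio at most library mean plus 5 SD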;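 note: more negative B-score means stronger inhibition of thallium flux through KCNK3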
KCNQ1 pot: potentiates or activates the human KCNQ1 potassium channel; P51787; CHO-K1 KCNQ1, thallium flux FluxOR fluorescence; hits give high values; B-score at 10 µM; 310,000 tested, 0.35% active; AID 2648;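 active = fluorescence ratio B-score, a plate-corrected score, at least three library SD, with initial intensity B-score within 5 SD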
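System: CHO-K1 cells stably expressing KCNQ1 / Medium: assay buffer for compound exposure, DMSO matched across wells / Reagent: thallium- and potassium-containing depolarizing buffer / Compound: one concentration, matched DMSO / Incubation: 20 min compound pretreatment at room temperature / Measured by: kinetic FluxOR fluorescence, 10 s baseline plus 110 s post-stimulus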
Kir21 block: inhibitors of mouse Kir2.1 inward-rectifier potassium channel; HEK293-Kir2.1, FluxOR thallium flux fluorescence; hits give low values; P35561; 310,000 tested, 0.85% active; B-score at 10 µM;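 active = fluorescence ratio B-score at or below minus 3 SD of library scores, with starting-brightness B-score within 2 SD, cut at about -4.2 in these data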;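 note: channel flux triggered by added potassium and thallium sulfate stimulus; B-score of peak minus minimum fluorescence over baseline after thallium stimulus; more negative B-score means stronger Kir2.1 block with less thallium influx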
Target sequence (P35561 whole entry, looked up): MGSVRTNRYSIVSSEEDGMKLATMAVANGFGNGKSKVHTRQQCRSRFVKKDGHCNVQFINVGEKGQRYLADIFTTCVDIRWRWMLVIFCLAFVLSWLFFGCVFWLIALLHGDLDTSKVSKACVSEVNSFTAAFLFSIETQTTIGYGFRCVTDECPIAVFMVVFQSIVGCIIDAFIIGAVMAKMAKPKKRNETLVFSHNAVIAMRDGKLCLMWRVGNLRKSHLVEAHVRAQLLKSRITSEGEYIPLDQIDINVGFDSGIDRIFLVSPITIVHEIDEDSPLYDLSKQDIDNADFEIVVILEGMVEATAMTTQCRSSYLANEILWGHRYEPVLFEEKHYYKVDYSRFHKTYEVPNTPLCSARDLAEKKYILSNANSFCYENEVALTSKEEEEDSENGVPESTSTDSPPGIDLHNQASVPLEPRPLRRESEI
KCNK9 inh: inhibitors of human KCNK9 two-pore domain potassium channel. 310,000 tested, 1.2% active. HEK293 KCNK9, FluxOR thallium flux fluorescence; hits give low values. AID 488922. B-score at 10 µM;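 active = ratio B-score over 3 SD below the library mean, with starting fluorescence within 5 SD of its mean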;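 note: negative B-score means less thallium flux so channel inhibition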
KCNK9 inh conf: human KCNK9 inhibitor confirmation. shares compounds with KCNK9 inh. HEK293 KCNK9 cells, FluxOR thallium flux fluorescence. inhibition, % at 10 µM. 4,900 tested, 43% active. AID 492992;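 active = thallium signal inhibited by more than 5 SD of the compound-free buffer control wells, on both duplicate plates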
Kir2-1 spec: mouse Kir2.1 off-target activity of KCNK9 modulators | shares compounds with KCNK9 inh | Kir2.1 cells, FluxOR thallium flux fluorescence | inhibition, % at 10 µM | 4,900 tested, 4% active | AID 492993;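 active = thallium signal drop more than 5 SD beyond the mean of the no-compound control wells, seen in both duplicate plates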;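 note: signal is fluorescence rise after thallium addition divided by baseline fluorescence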
KCNK9 uninduced: second counter-screen for KCNK9 modulators: effect in non-induced cells; shares compounds with KCNK9 inh; non-induced KCNK9-HEK293, FluxOR thallium flux; inhibition, % at 10 µM; 4,900 tested, 40% active; AID 492997;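 active = thallium signal drop beyond 5 SD of the untreated control mean, on both duplicate plates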
KCNK3 inh conf: confirmation of human KCNK3 two-pore domain potassium channel inhibitors; shares compounds with KCNK3 inh; CHO-KCNK3 thallium flux, FluxOR fluorescence; 0% buffer, 100% carvedilol maximal block; ratio percent of control, % at 10 µM; 2,400 tested, 99% active; AID 651638;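 active = ratio percent of control, averaged over triplicates, above buffer control mean plus 5 SD, cut at about 64% in these data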;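 note: ratio is the fluorescence rise from min to max over baseline after thallium stimulus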
KCNK3 uninduced: activity in cells without induced KCNK3 expression; 2,400 tested, 40% active; non-induced KCNK3 parental cells, FluxOR thallium flux; hits give low values; thallium flux ratio (lower = more inhibition) at 10 µM; shares compounds with KCNK3 inh;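 active = thallium flux ratio, averaged over three wells, more than 5 SD below the buffer control mean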;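 note: host cells are CHO cells without KCNK3 induction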
Large screens that a line does not name were inactive (follow-up assays come after a bar, where shown).

Cc1ccccc1Sc1c(C#N)c(-c2ccccc2)nn1C	KCNK3 inh -11.6, KCNK9 inh -8.62 | KCNK9 inh conf 42.0% | Kir2-1 spec inactive | KCNK9 uninduced 50.0% | KCNK3 inh conf 122.7 | KCNK3 uninduced 0.129
CCOC(=O)c1c(C)[nH]c(C)c1C(=O)COC(=O)Cc1n[nH]c(=O)c2ccccc12	none (no result: KCNQ1 inh, hERG protect, KCNQ1 pot, Kir21 block, KCNK9 inh)
COc1cc2c(c3oc(-c4ccccc4)cc(=O)c13)C=CC(C)(C)O2	KCNK3 inh -8.8, KCNK9 inh -9.4 | KCNK9 inh conf 44% | Kir2-1 spec inactive | KCNK9 uninduced inactive | KCNK3 inh conf 122 | KCNK3 uninduced 0.14
N#CC1=C(N)n2c(s/c(=C\c3cccs3)c2=O)=C(C#N)C1c1cccs1 (stereo not drawn)	KCNK3 inh -9.4, KCNK9 inh -11 | KCNK9 inh conf 26% | Kir2-1 spec inactive | KCNK9 uninduced 39% | KCNK3 inh conf 96 | KCNK3 uninduced 0.15
CC(C)(C)[C@H]1C=C(C(=O)NCc2ccccc2)O[C@@H](OCCCCO)C1	none | KCNK9 inh conf inactive | Kir2-1 spec inactive | KCNK9 uninduced inactive
O=C(CN1CCN(S(=O)(=O)c2ccc(F)cc2)CC1)Nc1ccc(Cl)cn1	none
Cc1cccc(Oc2cc(NC(=O)c3ccccc3)cc([N+](=O)[O-])c2)c1	KCNQ1 inh 6, KCNK3 inh -11.6, KCNK9 inh -11.7 | KCNK9 inh conf 64.0% | Kir2-1 spec inactive | KCNK9 uninduced 39.0% | KCNK3 inh conf 133.0 | KCNK3 uninduced 0.149
NC(=O)N/N=C/c1c(O)ccc2oc3c(c12)CCCC3	none
CC(Oc1ccc(Cl)cc1)c1ccnn1S(=O)(=O)c1ccccc1 (stereo not drawn)	KCNK3 inh -9.86, KCNK9 inh -10.8 | KCNK9 inh conf 37.0% | Kir2-1 spec 51.5% | KCNK9 uninduced 60.0% | KCNK3 inh conf 99.7 | KCNK3 uninduced 0.143
COc1ccccc1NC(=O)C(C)OC(=O)CCSc1ccc(F)cc1 (stereo not drawn)	KCNK9 inh -16 | KCNK9 inh conf 62% | Kir2-1 spec inactive | KCNK9 uninduced 30% | KCNK3 inh conf 120 | KCNK3 uninduced inactive
Cc1cccc(C2c3[nH]c4ccccc4c3CCN2Cc2cccn2-c2ncccn2)c1 (stereo not drawn)	KCNK3 inh -13.7, KCNK9 inh -8.48 | KCNK9 inh conf inactive | Kir2-1 spec inactive | KCNK9 uninduced 32.5% | KCNK3 inh conf 113.3 | KCNK3 uninduced inactive
CC(C)(C)c1ccc(/C=C2\Oc3cc(O)ccc3C2=O)cc1	none
O=C(NCCNc1ccc([N+](=O)[O-])cc1C(F)(F)F)c1ccccc1	none | KCNK9 inh conf inactive | Kir2-1 spec inactive | KCNK9 uninduced inactive
Cc1cc(C)c(NC(=O)/C(C#N)=C/c2ccc(OCc3ccc(F)cc3)cc2)c(C)c1	none | KCNK9 inh conf inactive | Kir2-1 spec inactive | KCNK9 uninduced inactive
COC(=O)[C@]1(C)N[C@H](CN(C)C(=O)C2CCCCC2)[C@@H]2C(=O)N(C)C(=O)[C@@H]21	none (no result: KCNQ1 inh, hERG protect, KCNQ1 pot, Kir21 block, KCNK9 inh)
Nc1nnc(CSCc2ccc(Cl)cc2Cl)s1	none
Cc1cc(C)cc(-n2c(C)cc(/C=N/NC(=O)CSc3ncccn3)c2C)c1	KCNK3 inh -11.4, KCNK9 inh -13.7 | KCNK9 inh conf 59.5% | Kir2-1 spec inactive | KCNK9 uninduced 32.5% | KCNK3 inh conf 93.7 | KCNK3 uninduced inactive
Cc1cccn2c(=O)c(/C=C(\C#N)C(=O)NCc3ccco3)c(N3CCCCC3)nc12	none
Cc1ccc(Cn2nnnc2CN2CCC(NC(=O)C(C)(C)C)CC2)cc1	none
CC(C)C1=NN(C(=O)c2cccnc2)C(O)(C(F)(F)F)C1 (stereo not drawn)	none
Cc1ccc(C)c(C(=O)COC(=O)CN2C(=O)C3C4C=CC(C4)C3C2=O)c1 (stereo not drawn)	none
Fc1ccc(C(c2nnnn2CCc2ccccc2)N2CCCc3ccccc32)cc1 (stereo not drawn)	KCNK3 inh -9.1, KCNK9 inh -8.3 | KCNK9 inh conf 34% | Kir2-1 spec inactive | KCNK9 uninduced 36% | KCNK3 inh conf 93 | KCNK3 uninduced 0.14
O=C(c1cc2cc(F)ccc2[nH]1)N1CCN(c2cccc(Cl)c2)CC1	none | KCNK9 inh conf inactive | Kir2-1 spec inactive | KCNK9 uninduced inactive
Cn1c2ccccc2c(=O)c2c(=O)n(-c3ccccc3)c(-c3ccc(C(C)(C)C)cc3)nc21	KCNK3 inh -8.9, KCNK9 inh -12 | KCNK9 inh conf 34% | Kir2-1 spec inactive | KCNK9 uninduced inactive | KCNK3 inh conf 130 | KCNK3 uninduced 0.099
Cc1cc(C)n(-c2nnc(C)n2/N=C/c2ccc(O)cc2)n1	none
Cc1cc(C(=O)CSc2nn3c(=O)c(C(C)(C)C)nnc3s2)c(C)n1C1CC1	none | KCNK9 inh conf inactive | Kir2-1 spec inactive | KCNK9 uninduced inactive
O=C(Nc1ccc(Br)cc1)/C(=C/c1cccc([N+](=O)[O-])c1)NC(=O)C1CCCCC1	KCNK3 inh -9.44, KCNK9 inh -9.65 | KCNK9 inh conf 50.0% | Kir2-1 spec inactive | KCNK9 uninduced 34.5% | KCNK3 inh conf 107.3 | KCNK3 uninduced 0.148
COc1ccc(C2c3[nH]c4ccccc4c3CCN2Cc2cccn2-c2ncccn2)cc1C (stereo not drawn)	KCNK3 inh -12.8, KCNK9 inh -17.6 | KCNK9 inh conf 53.5% | Kir2-1 spec inactive | KCNK9 uninduced 36.5% | KCNK3 inh conf 130.7 | KCNK3 uninduced 0.14
COc1ccc(C)cc1NC(=O)c1nn(-c2ccccc2)cc1OC	KCNK9 inh -17.7 | KCNK9 inh conf 61.0% | Kir2-1 spec inactive | KCNK9 uninduced 31.0% | KCNK3 inh conf 129.7 | KCNK3 uninduced 0.137
CC(C)(C)NC(=O)CSc1nc2cc(S(=O)(=O)N3CCCCC3)ccc2o1	none (no result: KCNQ1 inh, hERG protect, KCNQ1 pot, Kir21 block, KCNK9 inh)
COc1nc(N2CCCCCC2)nc(N2CCCCCC2)n1	KCNK9 inh -11 | KCNK9 inh conf inactive | Kir2-1 spec inactive | KCNK9 uninduced 54% | KCNK3 inh conf 99 | KCNK3 uninduced inactive
C=CCNC(=S)Nc1ccc(Cl)cc1	none
Nc1[nH]n2c(=O)c3c(nc2c1N=Nc1ccccc1)CCCC3	none
CC(C)(C)c1cc(OC(=O)c2ccccc2F)ccc1O	KCNK9 inh -10.4 | KCNK9 inh conf 33.5% | Kir2-1 spec inactive | KCNK9 uninduced 39.0% | KCNK3 inh conf 100.3 | KCNK3 uninduced inactive
